Measured values reported in ChEMBL document CHEMBL1909531, “Mitochondrial respiration inhibitors suppress protein translation and hypoxic signaling via the hyperphosphorylation and inactivation of translation initiation factor eIF2α and elongation factor eEF2” (J Nat Prod, 2011).
Calls of active or inactive are those of the source. The calls are words filed in the database; no cut-off is given here.

Assays:
[1] = target: T1, Hypoxia inducible factors; HIF-1-alpha, HIF-2-alpha (Homo sapiens, UniProt Q16665+Q99814); assay: Inhibition of 1, 10-phenanthroline-induced HIF1 activation in human T47D cells after 16 hrs by HRE3-TK-luciferase reporter gene assay; format: cell-based
[2] = system: T47D; assay: Ratio of IC50 for 1, 10-phenanthroline-induced HIF1 activation in human T47D cells to IC50 for hypoxia-induced HIF1 activation in human T47D cells; format: cell-based
[3] = target: T1, Hypoxia inducible factors; HIF-1-alpha, HIF-2-alpha; assay: Inhibition of HIF1-mediated induction of cellular VEGF protein in hypoxia-stimulated human T47D cells at 0.3 uM after 16 hrs by ELISA; format: cell-based
[4] = target: T1, Hypoxia inducible factors; HIF-1-alpha, HIF-2-alpha; assay: Inhibition of HIF1-mediated induction of secreted VEGF protein in hypoxia-stimulated human T47D cells at 0.3 uM after 16 hrs by ELISA; format: cell-based
[5] = target: T1, Hypoxia inducible factors; HIF-1-alpha, HIF-2-alpha; assay: Inhibition of HIF1-mediated induction of cellular VEGF protein in hypoxia-stimulated human T47D cells at 3 uM after 16 hrs by ELISA; format: cell-based
[6] = target: T1, Hypoxia inducible factors; HIF-1-alpha, HIF-2-alpha; assay: Inhibition of HIF1-mediated induction of secreted VEGF protein in hypoxia-stimulated human T47D cells at 3 uM after 16 hrs by ELISA; format: cell-based
[7] = target: T1, Hypoxia inducible factors; HIF-1-alpha, HIF-2-alpha; assay: Inhibition of HIF1-mediated induction of Glut-1 mRNA expression in human T47D cells at 3 uM after 16 hrs by RT-PCR analysis under normoxic condition; format: cell-based
[8] = target: T1, Hypoxia inducible factors; HIF-1-alpha, HIF-2-alpha; assay: Inhibition of HIF1-mediated induction of VEGF mRNA expression in human T47D cells at 3 uM after 16 hrs by RT-PCR analysis under normoxic condition; format: cell-based
[9] = target: T1, Hypoxia inducible factors; HIF-1-alpha, HIF-2-alpha; assay: Inhibition of HIF1-mediated induction of cellular VEGF protein in human T47D cells at 3 uM after 16 hrs by ELISA under normoxic condition; format: cell-based
[10] = target: T1, Hypoxia inducible factors; HIF-1-alpha, HIF-2-alpha; assay: Inhibition of HIF1-mediated induction of secreted VEGF protein in human T47D cells at 3 uM after 16 hrs by ELISA under normoxic condition; format: cell-based
[11] = system: T47D; assay: Inhibition of 1, 10-phenanthroline-induced HIF1beta protein accumulation in human T47D cells at 3 uM after 4 hrs by Western blot analysis; format: functional, cell-based
[12] = system: T47D; assay: Inhibition of cellular respiration in human T47D cell at 0.03 to 1 uM by oxygen consumption assay; format: functional, cell-based
Procedure, shortened: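 Oxygen consumption of intact T47D cells measured with a Clark-type electrode, in serum-free DMEM/F12 at 30 °C.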

[13] = system: T47D; assay: Inhibition of cellular respiration in human T47D cells at 0.3 uM in presence of complex 2 substrate succinate; format: functional, cell-based
Procedure, shortened: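 Permeabilized T47D cells, oxygen consumption measured by Clark-type electrode. Complex I respiration started with malate plus pyruvate; succinate added as complex II substrate.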

[14] = system: MDA-MB-231; assay: Antiproliferative activity against human MDA-MB-231 cells assessed as cell viability by SRB assay; format: functional, cell-based
Procedure, shortened: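 Cells grown in DMEM/F12 with 10% FBS, penicillin and streptomycin; 96-well viability assay, 2-day or 6-day exposure, with medium (5% FBS) and compound renewed after 3 days in the 6-day study. Read by optical density; % inhibition = [1 − (ODtreated/ODcontrol)] × 100 versus medium control.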

[15] = system: MDA-MB-231; assay: Reduction in ATP level in human MDA-MB-231 cells at 0.1 to 1 uM after 48 hrs by HPLC-UV analysis; format: functional, cell-based
Procedure, shortened: (§1)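 Cells seeded at 5 × 10^5 per well in DMEM/F12 with 10% FBS; after 24 h, half the medium was replaced with serum-free medium containing compound. Cells washed with cold DPBS, extracted with cold 0.4 M perchloric acid, neutralized with K2CO3. Nucleotides quantified by C18 HPLC-UV, 50 mM potassium phosphate pH 6.0/MeOH mobile phase, 0.7 mL/min.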

[16] = system: MDA-MB-231; assay: Reduction in ATP level in human MDA-MB-231 cells after 72 hrs by HPLC-UV analysis; format: functional, cell-based
Procedure, shortened: (§2)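 5 × 10^5 cells per well seeded in DMEM/F12 with 10% FBS. After 24 h, half the medium replaced with serum-free DMEM/F12 containing compound. After exposure, cells washed in cold DPBS and extracted with cold 0.4 M perchloric acid, then neutralized with K2CO3. ATP quantified by reversed-phase C18 HPLC-UV using 50 mM potassium phosphate pH 6.0/MeOH at 0.7 mL/min.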

[17] = system: T47D; assay: Reduction in ATP level in human T47D cells after 72 hrs by HPLC-UV analysis; format: functional, cell-based; procedure, shortened: as §2
[18] = system: T47D; assay: Reduction in ATP level in human T47D cells after 48 hrs by HPLC-UV analysis; format: functional, cell-based; procedure, shortened: as §2
[19] = system: T47D; assay: Reduction in ATP level in human T47D cells by HPLC-UV analysis at 1 uM after 72 hrs; format: functional, cell-based; procedure, shortened: as §1
[20] = system: T47D; assay: Antiproliferative activity against human T47D cells assessed as cell viability at 1 uM after 72 hrs by SRB assay; format: functional; settings: read-out: Activity
Procedure, shortened: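 T47D cells treated for 72 h in parallel with the HPLC ATP time course; viability measured by sulforhodamine B, in which cells are fixed directly in the wells without aspiration or washing, so loosely attached cells are kept.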

[21] = target: Serine/threonine-protein kinase mTOR (Homo sapiens) (UniProt P42345); assay: Inhibition of mTOR-mediated 4E-BP1 phosphorylation on Thr 37/46 in human T47D cells at 1 to 10 uM after 30 mins by Western blotting; format: cell-based
[22] = target: Serine/threonine-protein kinase mTOR (Homo sapiens) (UniProt P42345); assay: Inhibition of mTOR-mediated rpS6 phosphorylation on Ser 235/236 in human T47D cells at 1 to 10 uM after 30 mins by Western blotting; format: cell-based
[23] = target: Serine/threonine-protein kinase mTOR (Homo sapiens) (UniProt P42345); assay: Inhibition of mTORC1-mediated eIF4E phosphorylation on Ser 209 in human T47D cells at 1 to 10 uM after 30 mins by Western blotting; format: cell-based
[24] = target: Serine/threonine-protein kinase mTOR (Homo sapiens) (UniProt P42345); assay: Inhibition of mTOR in human T47D cells assessed as eIF2alpha hyperphosphorylation on Ser 51 at 1 to 10 uM after 30 mins by Western blotting; format: cell-based
Procedure, shortened: (§3)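 Cells seeded at 0.8 × 10^6 per well, exposed 30 min at 37 °C, 5% CO2, in DMEM/F12 with 5% FBS. Lysed in modified RIPA (pH 7.6) with protease and phosphatase inhibitors; 40 µg protein run on 4–20% gels, nitrocellulose transfer. Phospho-specific and total eIF2α/eEF2 primaries at 1:1,000, HRP anti-rabbit at 1:2000, chemiluminescence on film.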

[25] = target: Serine/threonine-protein kinase mTOR (Homo sapiens) (UniProt P42345); assay: Inhibition of mTOR in human T47D cells assessed as eEF2 hyperphosphorylation on Ser 56 at 1 to 10 uM after 30 mins by Western blotting; format: cell-based; procedure, shortened: as §3
[26] = target: Serine/threonine-protein kinase mTOR (Homo sapiens) (UniProt P42345); assay: Inhibition of mTOR-mediated 4E-BP1 phosphorylation on Thr 37/46 in human MDA-MB-231 cells at 1 to 10 uM after 30 mins by Western blotting; format: cell-based
[27] = target: Serine/threonine-protein kinase mTOR (Homo sapiens) (UniProt P42345); assay: Inhibition of mTOR-mediated rpS6 phosphorylation on Ser 235/236 in human MDA-MB-231 cells at 1 to 10 uM after 30 mins by Western blotting; format: cell-based
[28] = target: Serine/threonine-protein kinase mTOR (Homo sapiens) (UniProt P42345); assay: Inhibition of mTOR-mediated eIF4E phosphorylation on Ser 209 in human MDA-MB-231 cells at 1 to 10 uM after 30 mins by Western blotting; format: cell-based
[29] = system: T47D; assay: Inhibition of cellular respiration in human T47D cells at 0.3 uM in presence of complex 4 substrate TMPD/ascorbate; format: functional, cell-based

- IC50 [1]: > 10 µM
- inhibition [3]: Active
- inhibition [4]: Active
- inhibition [5]: Active
- inhibition [6]: Active
- inhibition [7]: inactive
- inhibition [8]: inactive
- inhibition [9]: inactive
- inhibition [10]: inactive
- inhibition [21]: inactive
- inhibition [22]: inactive
- inhibition [23]: inactive
- inhibition [24]: Dose-dependent effect
- Activity [25]: Dose-dependent effect
- inhibition [26]: inactive
- inhibition [27]: inactive
- inhibition [28]: inactive
Structure (SMILES): CC(C)CC(=O)O[C@@H]1CC[C@]2(C)[C@H]3CC[C@]45C[C@]4(CC[C@@H]5[C@@H]4C[C@H]([C@@H]5OC5(C)C)OC4O)[C@]3(C)[C@H](O)C[C@H]2C1(C)C (some centres undefined) [SKIMMIAREPIN A]
- Ratio IC50 [2]: 80
- inhibition [11]: inactive
- inhibition [12]: Dose-dependent effect
- inhibition [13]: inactive
- Activity [14]: inactive
- Activity [15]: inactive
- Activity [16]: Dose-dependent effect
- Activity [17]: Dose-dependent effect
- Activity [18]: Active
- Activity [19]: Active
- viability at 1 µM [20]: 50%
- inhibition [29]: inactive
